PPC-1+TRAIL kill: PPC-1 cancer cell killing with TRAIL present | PPC-1 cells + TRAIL, ATPLite viability luminescence | cell killing (% activity), % at 4 µM or 5 µM | hit rate 0.41% among 220,000;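 active = cell killing above 50% in the first pass at 4 µM, then a duplicate retest at 5 µM averaging 50% or more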;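 note: plate controls were cells with TRAIL plus DMSO for no effect and medium-only wells lacking cells for full effect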
HSP90 refold inh: inhibitors of HSP90 luciferase refolding in rabbit reticulocyte lysate. luciferase refolding luminescence, 3 h. hit rate 0.91% among 290,000. inhibition, % at 5.6 µM;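 active = inhibition above the screen-wide mean plus 3 SD, computed separately per campaign, cut at about 16% in these data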;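 note: 0% = DMSO wells and 100% = 60 µM geldanamycin wells; inhibitors lower the luminescence because luciferase stays unfolded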
STAT1 inh: inhibitors of IFN-gamma induced STAT1 signaling. NIH 3T3 STAT1-luciferase reporter, luminescence. inhibition, % at 5.5 µM. hit rate 0.35% among 200,000;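 active = inhibition above a set limit, the mean inhibition across all tested compounds plus 3 SD, cut at about 34% in these data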;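 note: 0% = IFN-gamma with DMSO and 100% = IFN-gamma with 300 µM nifuroxazide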
TRAIL sens C8: sensitizes caspase-8 expressing cells to TRAIL. AID 624354. NB7+C8 cells + TRAIL, ATPlite viability luminescence. hit rate 1% among 360,000. inhibition (viability loss, TRAIL sensitization), % at 10 µM;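 active = compounds causing at least 50% loss of cell viability in the single-dose screen, relative to plate controls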
STAT3 act-1: activators of IL-6 induced STAT3 signaling | U3A cells, IL-6 STAT3-luciferase reporter, luminescence; 100% = signal with IL-6 EC80 alone | hit rate 0.91% among 190,000 | activation (% of control), % at 5.6 µM;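 active = activation above the screen-wide mean of compound activation plus 3 SD, cut at about 130% in these data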;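 note: 0% = background luminescence of wells with medium and substrate only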
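system = STAT3-luciferase reporter U3A cells | reagent = IL-6 stimulus at 33 ng/mL final | timing = 1 h compound pre-exposure, 6 h IL-6 stimulation, 37 °C | measured by = luminescence | evaluation = % activation versus median of IL-6-stimulated wells | control set = IL-6-only wells as 100% reference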
STAT3 blocker: STAT3 signaling inhibition. U3A cells, IL-6 STAT3-luciferase reporter, luminescence; host cell line lacks STAT1. inhibition, % at 5.5 µM. hit rate 0.89% among 190,000;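 active = inhibition above the mean inhibition across all screened compounds plus 3 SD, cut at about 44% in these data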;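 note: 0% = DMSO only wells and 100% = 100 µM nifuroxazide control wells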
STAT3 act-2: STAT3 activation, confirmation assay; hit rate 64% among 1,200; AID 1267; shares compounds with STAT3 act-1; potentiation (% of control), % at 5.7 µM; U3A STAT3-luciferase reporter, IL-6 potentiation, luminescence; U3A cells lack STAT1; 100 means same as IL-6 alone;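 active = percent activation of the STAT3 luciferase reporter above a set limit taken from the earlier primary screen, cut at about 130% in these data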;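 note: 0% = background signal of medium plus substrate and 100% = median of IL-6 with DMSO wells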
NFkB act 2: NF-kappaB activation in STAT3 activator counter-screen | AID 1309 | human cells, NF-kappaB reporter activation | shares compounds with STAT3 act-1 | hit rate 11% among 1,200 | activation (% of control), % at 5.7 µM; in the data active = activation above about 120%;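 note: reporter induced by TNF-alpha stimulation; 100% = median of stimulated DMSO wells and 0% = no signal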
STAT1 act: activates STAT1, counter-screen to STAT3 activators | shares compounds with STAT3 act-1 | NIH 3T3 STAT1-luciferase reporter, IFN-gamma, luminescence | activation (% of control), % at 5.7 µM | hit rate 13% among 1,200;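 active = activation above the solvent-only control well mean plus 3 SD, set per screening run, cut at about 120% in these data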;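 note: 100% = IFN-gamma with DMSO median signal so 100% means no change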
* hit, by the source's call; . = not tested or not shown. The list is not random: actives were taken first. Their share in the collection is about 2.3%.

SMILES | PPC-1+TRAIL kill | HSP90 refold inh | STAT1 inh | TRAIL sens C8 | STAT3 act-1 | STAT3 blocker | STAT3 act-2 | NFkB act 2 | STAT1 act
O=C1/C(=C/c2cccnc2)CCc2c1[nH]c1ccccc21 | 9 | -3 | -5 | 46 | 93 | 13 | . | . | .
Cc1ccc(S(=O)(=O)N2CCCCC2)cc1C(=O)Nc1ccc2cn[nH]c2c1 | 9 | 0 | 15 | -11 | 151* | -49 | 135* | 101 | 94
CCN(c1ccccc1)S(=O)(=O)c1ccc(Oc2ccccc2)c(N)c1 | . | . | . | 2 | . | . | . | . | .
COc1ccc(-c2cn3c(C)c(C(=O)NC(C)C)sc3n2)cc1 | 9 | 1 | -17 | -10 | 100 | 4 | . | . | .
CCCn1nnc(NC(=O)c2ccc(OC)cc2)n1 | 8 | 4 | -27 | 7 | 110 | -12 | . | . | .
Cc1cc(C(=O)N2CCc3c([nH]c4ccccc34)C2c2cccc(Cl)c2)nn1C (centres undefined) | -2 | 1 | 1 | 1 | 153* | -53 | 202* | 112 | 122*
Clc1ccc2nc(C3CCCCC3)c(Cc3ccsc3)n2c1 | . | . | . | 8 | . | . | . | . | .
CCN(CC)Cc1c(O)ccc2cc(-c3nc4ccccc4n3C)c(=O)oc12 | . | -2 | . | -1 | . | . | . | . | .
CCn1cc(CN2CCc3c([nH]c4ccccc34)C2c2cccc(O)c2)c(C)n1 (centres undefined) | 4 | -6 | 11 | 3 | 142* | -41 | 140* | 102 | 89
O=C(O)[C@@H]1CSC2(CCSC2)N1 (some centres undefined) | 2 | . | . | . | . | . | . | . | .
CCC(C)(C)NC(=O)C(c1ccc(OC)cc1)N(Cc1ccco1)C(=O)CCC(=O)Nc1cc(C)on1 (centres undefined) | 14 | 5 | 3 | 1 | 99 | 3 | . | . | .
Oc1ccc(N2CCN(c3ncnc4sc(-c5ccccc5)cc34)CC2)cc1 | 9 | -3 | -7 | 3 | 159* | -72 | 122 | 92 | 97
CC1=C(C#N)C(c2ccccc2O)C(C#N)=C(C)N1 | 31 | -2 | 7 | -2 | 143* | -47 | 151* | 103 | 99
CSc1ncc(CN2CCc3c([nH]c4ccccc34)C2c2cccc(O)c2)cn1 (centres undefined) | 3 | 2 | -8 | 1 | 154* | -53 | 147* | 103 | 99
O=C(CSc1ccccn1)Nc1cccc([N+](=O)[O-])c1 | 3 | 7 | -18 | 8 | 109 | -3 | . | . | .
CCC1=Nc2ccccc2NC2=C1C(=O)CCC2 | 30 | 2 | -23 | 6 | 166* | -77 | 160* | 119 | 123*
COC(=O)C1=CN(c2ccc(F)cc2)C=C(C(=O)OC)C1c1cccc([N+](=O)[O-])c1 | . | 1 | . | 9 | . | . | . | . | .
COc1ccc(C)cc1NC(=O)Nc1ccc(Br)cn1 | -11 | -1 | 2 | 6 | 144* | -51 | 116 | 97 | 98
COc1cccc(-c2nc3c(c(SCC(=O)N4CCOCC4)n2)Cc2c(CO)cnc(C)c2O3)c1 | . | -3 | . | 22 | . | . | . | . | .
N#CC1=C(N)SC(N)=C(C#N)C1c1ccnc2ccccc12 | 15 | 3 | -4 | -14 | 99 | 2 | . | . | .
Cc1nnc(SCC(=O)Nc2ccc(Br)cc2)n(N)c1=O | . | 4 | . | -12 | . | . | . | . | .
O=C1CC(c2ccccc2)CC2=C1CN(C1CCCCC1)CN2 (centres undefined) | 8 | 0 | -1 | 8 | 102 | 0 | . | . | .
COC(=O)c1sccc1NC(=O)c1ccc(C)s1 | 27 | 2 | -3 | -10 | 158* | -64 | 128 | 96 | 98
Cc1ccc(C)c(SCC(=O)OC/C(O)=C(\C#N)c2nc3ccccc3[nH]2)c1 | -22 | 2 | 10 | 15 | 146* | -51 | 150* | 111 | 91
Cc1ccc(N2C(=O)C3C4C=CC(CNC(=S)Nc5ccc(Cl)cc5)(O4)C3C2=O)cc1 (centres undefined) | 15 | -2 | 5 | -1 | 105 | -9 | . | . | .
SMILES | PPC-1+TRAIL kill | HSP90 refold inh | STAT1 inh | TRAIL sens C8 | STAT3 act-1 | STAT3 blocker | STAT3 act-2 | NFkB act 2 | STAT1 act
O/N=C1/C2C3C(Br)C4C5CC(C1C53)C24 (centres undefined) | 15 | -1 | -1 | -11 | 100 | -1 | . | . | .
CC1CCOC2(O1)C(=O)N(CN1CCN(c3ccccc3F)CC1)c1ccccc12 (centres undefined) | 12 | -3 | 5 | -11 | 148* | -54 | 119 | 99 | 82
C#CCOc1ccc(C2C3=C(COC3=O)Nc3cc4c(cc32)OCO4)cc1OC (centres undefined) | -5 | -1 | -12 | -4 | 143* | -43 | 116 | 159* | 115
O=C(NC1=NCCS1)c1cc(-c2ccc(F)cc2)nc2ccccc12 | 14 | -1 | -2 | 10 | 99 | -1 | . | . | .
COc1ccc(-c2noc(-c3ccc(Br)o3)n2)cc1 | -7 | -1 | . | 5 | . | . | . | . | .
O=C(CS(=O)c1ccc(C(F)(F)F)cc1[N+](=O)[O-])Oc1ccccc1 (centres undefined) | -22 | 7 | 26 | 0 | 147* | -51 | 129 | 101 | 72
O=c1[nH]c(Cc2ccc(Cl)cc2)nc2ccccc12 | 11 | 0 | 8 | 0 | 95 | 13 | . | . | .
Clc1cccc(/C=N/Nc2nnc(Cl)c3ccccc23)c1 | -6 | -1 | 0 | 17 | 140* | -39 | 128 | 113 | 117
O=C(O)/C=C/c1ccc2ccccc2n1 | 20 | 0 | 5 | 0 | 97 | 7 | . | . | .
COc1cccc(NC(=O)CSc2nc(=O)n(CCN(C)C)c3c2CCCC3)c1 | . | . | . | 4 | . | . | . | . | .
CC(=O)c1ccc(Nc2nc(-c3sc(C)nc3C)cs2)cc1 | . | . | . | 14 | . | . | . | . | .
O=C1OCC2=C1C(c1ccc(F)cc1)c1cc3c(cc1N2)OCCO3 (centres undefined) | 21 | -2 | 1 | 4 | 138* | -38 | 96 | 105 | 101
CC(C)(C)OC(=O)N/N=C/c1c[nH]c2ccccc12 | -7 | 1 | -19 | 17 | 139* | -50 | 126 | 119 | 120
COc1cc2c(cc1NC(=O)C(C)Sc1cccc[n+]1[O-])oc1ccccc12 (centres undefined) | 40 | -3 | -18 | 1 | 136* | -43 | 139* | 112 | 115
